Data reported in ChEMBL document CHEMBL5705905, “Pharmacological targeting of kinases MST1 and MST2 augments tissue repair and regeneration” (Sci Transl Med, 2016).
pIC50: −log10 of the molar value. Calls of active or inactive are those of the source. No cut-off for these calls is given here.

What was measured:
[1] = target: Calcium/calmodulin-dependent protein kinase type 1D (Homo sapiens) (UniProt Q8IU85); test: Inhibition of CAMK1D (unknown origin) assessed as remaining activity at 1 uM by Kinome scan method relative to control
In short: (§1)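 Active-site-dependent competition-binding profiling (KINOMEscan) at 1 μM against a 468-kinase panel; compound supplied from a 10 mM DMSO stock. Read-out is ctrl% = (test signal − positive control signal)/(negative control signal − positive control signal) × 100. DMSO is the negative control (100%) and a control compound the positive control (0%). Lower ctrl% means tighter binding.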

[2] = target: Cyclin-dependent kinase 8 (Homo sapiens) (UniProt P49336); test: Inhibition of CDK8 (unknown origin) assessed as remaining activity at 1 uM by Kinome scan method relative to control; in short: as §1
[3] = target: Cyclin-dependent kinase-like 3 (Homo sapiens) (UniProt Q8IVW4); test: Inhibition of CDKL3 (unknown origin) assessed as remaining activity at 1 uM by Kinome scan method relative to control; in short: as §1
[4] = target: Casein kinase I isoform gamma-3 (Homo sapiens) (UniProt Q9Y6M4); test: Inhibition of CSNK1G3 (unknown origin) assessed as remaining activity at 1 uM by Kinome scan method relative to control; in short: as §1
[5] = target: Serine/threonine-protein kinase DCLK1 (Homo sapiens) (UniProt O15075); test: Inhibition of DCAMKL1 (unknown origin) assessed as remaining activity at 1 uM by Kinome scan method relative to control
In short: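 Active-site-dependent competition-binding assay (KINOMEscan) across a 468-kinase panel, with the inhibitor tested at 1 μM from a 10 mM DMSO stock. Read-out is ctrl% = (test signal − positive control)/(negative control − positive control) × 100. DMSO is the negative control (100%) and a control compound the positive control (0%). Lower ctrl% means tighter binding.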

[6] = target: Dual specificity tyrosine-phosphorylation-regulated kinase 2 (Homo sapiens) (UniProt Q92630); test: Inhibition of DYRK2 (unknown origin) assessed as remaining activity at 1 uM by Kinome scan method relative to control
[7] = system: Epidermal growth factor receptor (Homo sapiens), P00533 [UNDEFINED MUTATION]; test: Inhibition of EGFR S752-I759del mutant (unknown origin) assessed as remaining activity at 1 uM by Kinome scan method relative to control
[8] = target: Serine/threonine-protein kinase/endoribonuclease IRE1 (Homo sapiens) (UniProt O75460); test: Inhibition of ERN1 (unknown origin) assessed as remaining activity at 1 uM by Kinome scan method relative to control
[9] = target: Fibroblast growth factor receptor 4 (Homo sapiens) (UniProt P22455); test: Inhibition of FGFR4 (unknown origin) assessed as remaining activity at 1 uM by Kinome scan method relative to control
[10] = target: Vascular endothelial growth factor receptor 3 (Homo sapiens) (UniProt P35916); test: Inhibition of FLT4 (unknown origin) assessed as remaining activity at 1 uM by Kinome scan method relative to control
[11] = target: Insulin receptor-related protein (Homo sapiens) (UniProt P14616); test: Inhibition of INSRR (unknown origin) assessed as remaining activity at 1 uM by Kinome scan method relative to control
[12] = target: Interleukin-1 receptor-associated kinase 4 (Homo sapiens) (UniProt Q9NWZ3); test: Inhibition of IRAK4 (unknown origin) assessed as remaining activity at 1 uM by Kinome scan method relative to control
[13] = target: Mitogen-activated protein kinase 10 (Homo sapiens) (UniProt P53779); test: Inhibition of JNK3 (unknown origin) assessed as remaining activity at 1 uM by Kinome scan method relative to control
[14] = target: Serine/threonine-protein kinase LATS1 (Homo sapiens) (UniProt O95835); test: Inhibition of LATS1 (unknown origin) assessed as remaining activity at 1 uM by Kinome scan method relative to control
[15] = target: Mitogen-activated protein kinase 13 (Homo sapiens) (UniProt O15264); test: Inhibition of P38delta (unknown origin) assessed as remaining activity at 1 uM by Kinome scan method relative to control
[16] = target: Serine/threonine-protein kinase PAK 2 (Homo sapiens) (UniProt Q13177); test: Inhibition of PAK2 (unknown origin) assessed as remaining activity at 1 uM by Kinome scan method relative to control
[17] = system: Phosphatidylinositol 4,5-bisphosphate 3-kinase catalytic subunit alpha isoform (Homo sapiens), P42336 [E542K]; test: Inhibition of PIK3CA E542K mutant (unknown origin) assessed as remaining activity at 1 uM by Kinome scan method relative to control
[18] = system: Phosphatidylinositol 4,5-bisphosphate 3-kinase catalytic subunit alpha isoform (Homo sapiens), P42336 [H1047L]; test: Inhibition of PIK3CA H1047L mutant (unknown origin) assessed as remaining activity at 1 uM by Kinome scan method relative to control
[19] = target: SRSF protein kinase 3 (Homo sapiens) (UniProt Q9UPE1); test: Inhibition of SRPK3 (unknown origin) assessed as remaining activity at 1 uM by Kinome scan method relative to control
[20] = target: Serine/threonine-protein kinase 36 (Homo sapiens) (UniProt Q9NRP7); test: Inhibition of STK36 (unknown origin) assessed as remaining activity at 1 uM by Kinome scan method relative to control
[21] = target: Mitogen-activated protein kinase kinase kinase 7 (Homo sapiens) (UniProt O43318); test: Inhibition of TAK1 (unknown origin) assessed as remaining activity at 1 uM by Kinome scan method relative to control
[22] = target: Non-receptor tyrosine-protein kinase TYK2 (Homo sapiens, UniProt P29597); test: Inhibition of TYK2 JH2 domain (unknown origin) assessed as remaining activity at 1 uM by Kinome scan method relative to control
[23] = target: Tyrosine-protein kinase receptor TYRO3 (Homo sapiens) (UniProt Q06418); test: Inhibition of TYRO3 (unknown origin) assessed as remaining activity at 1 uM by Kinome scan method relative to control
Homo sapiens = organism: Homo sapiens; test: Inhibition of recombinant His-tagged full-length MST1 Y101F mutant (unknown origin) expressing in Escherichia coli assessed as GST-tagged MOB1 phosphorylation level at 0.01 to 1 uM incubated for 15 min by immunoblot analysis; details: dose 0.01-1 µM
[24] = MRT (0 to infinity) in male Sprague-Dawley rat at 10 mg/kg, po measured for 24 hrs by LC-MS/MS analysis; assay type: ADME, organism-based; details: in vivo
Mus musculus [25] = test: In vivo inhibition of MST1/2 in wild-type Mst1fl/fl Mst2fl/fl mouse assessed as high number in nuclear YAP-positive cells at 1 mg/kg, ip administrated daily for 7 days by immunohistochemical staining; assay type: functional, organism-based; details: Liver, time 7.0 day
Mus musculus [26] = test: Protection against APAP induced liver injury in mouse assessed as decrease in mortality rate at 1 mg/kg, ip administered at 2.5 hrs in the presence of NAC; assay type: functional, organism-based
[27] = target: Serine/threonine-protein kinase 3 (Homo sapiens, UniProt Q13188, D109A)

Sequence of Interleukin-1 receptor-associated kinase 4 (Homo sapiens) (Q9NWZ3 whole entry): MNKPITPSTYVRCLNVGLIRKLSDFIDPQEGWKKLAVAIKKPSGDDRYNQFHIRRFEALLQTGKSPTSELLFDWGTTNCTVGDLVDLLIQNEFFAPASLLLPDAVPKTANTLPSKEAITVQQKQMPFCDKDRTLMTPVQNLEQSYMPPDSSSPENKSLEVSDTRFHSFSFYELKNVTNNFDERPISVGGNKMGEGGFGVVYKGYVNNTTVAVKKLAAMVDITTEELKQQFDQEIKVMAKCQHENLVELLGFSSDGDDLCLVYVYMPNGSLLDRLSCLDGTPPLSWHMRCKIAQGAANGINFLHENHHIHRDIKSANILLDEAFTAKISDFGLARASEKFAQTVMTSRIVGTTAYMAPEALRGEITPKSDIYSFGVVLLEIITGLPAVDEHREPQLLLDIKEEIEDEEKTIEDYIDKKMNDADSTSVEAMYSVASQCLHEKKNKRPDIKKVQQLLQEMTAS
Sequence of Casein kinase I isoform gamma-3 (Homo sapiens) (Q9Y6M4 whole entry, looked up, canonical isoform): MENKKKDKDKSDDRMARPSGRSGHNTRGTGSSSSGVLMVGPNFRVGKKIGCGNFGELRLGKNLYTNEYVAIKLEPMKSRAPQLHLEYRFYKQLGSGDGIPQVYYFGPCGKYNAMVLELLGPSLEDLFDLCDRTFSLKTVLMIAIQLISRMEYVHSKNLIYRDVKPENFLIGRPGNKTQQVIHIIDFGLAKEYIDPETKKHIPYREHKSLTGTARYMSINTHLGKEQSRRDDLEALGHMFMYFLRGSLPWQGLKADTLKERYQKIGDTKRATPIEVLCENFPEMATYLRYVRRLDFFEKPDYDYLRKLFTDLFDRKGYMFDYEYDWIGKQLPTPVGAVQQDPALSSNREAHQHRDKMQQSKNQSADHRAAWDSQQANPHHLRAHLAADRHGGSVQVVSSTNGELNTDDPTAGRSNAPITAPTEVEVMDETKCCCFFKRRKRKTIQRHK
Sequence of Mitogen-activated protein kinase 13 (Homo sapiens) (O15264 whole entry): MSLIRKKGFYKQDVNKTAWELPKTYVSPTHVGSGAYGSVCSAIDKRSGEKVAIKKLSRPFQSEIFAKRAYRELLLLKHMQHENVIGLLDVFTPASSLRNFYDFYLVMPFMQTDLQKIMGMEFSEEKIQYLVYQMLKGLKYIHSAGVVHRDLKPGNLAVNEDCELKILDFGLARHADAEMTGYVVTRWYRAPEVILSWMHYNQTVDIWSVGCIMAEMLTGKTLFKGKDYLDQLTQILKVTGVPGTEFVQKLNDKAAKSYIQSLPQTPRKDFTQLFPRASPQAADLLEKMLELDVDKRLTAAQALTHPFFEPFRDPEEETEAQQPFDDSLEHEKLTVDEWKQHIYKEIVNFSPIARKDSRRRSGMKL
Sequence of Mitogen-activated protein kinase kinase kinase 7 (Homo sapiens) (O43318 whole entry, the tested form may be a part): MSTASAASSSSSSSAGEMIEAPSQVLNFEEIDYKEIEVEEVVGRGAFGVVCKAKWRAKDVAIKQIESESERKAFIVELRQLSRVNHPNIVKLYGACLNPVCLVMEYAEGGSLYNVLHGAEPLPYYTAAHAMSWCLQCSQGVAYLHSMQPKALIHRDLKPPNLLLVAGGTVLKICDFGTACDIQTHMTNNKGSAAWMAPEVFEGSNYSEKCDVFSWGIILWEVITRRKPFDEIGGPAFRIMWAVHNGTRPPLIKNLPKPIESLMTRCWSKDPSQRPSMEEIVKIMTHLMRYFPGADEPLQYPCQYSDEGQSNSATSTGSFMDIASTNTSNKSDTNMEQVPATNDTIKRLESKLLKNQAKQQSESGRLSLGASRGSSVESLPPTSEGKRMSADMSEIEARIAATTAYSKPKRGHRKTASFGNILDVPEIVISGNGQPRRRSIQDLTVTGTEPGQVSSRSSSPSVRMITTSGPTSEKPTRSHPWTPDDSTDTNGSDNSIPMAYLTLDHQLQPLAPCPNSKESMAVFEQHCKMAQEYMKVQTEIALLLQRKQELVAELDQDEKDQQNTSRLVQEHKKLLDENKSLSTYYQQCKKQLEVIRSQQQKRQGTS
Sequence of Serine/threonine-protein kinase 36 (Homo sapiens) (Q9NRP7 whole entry): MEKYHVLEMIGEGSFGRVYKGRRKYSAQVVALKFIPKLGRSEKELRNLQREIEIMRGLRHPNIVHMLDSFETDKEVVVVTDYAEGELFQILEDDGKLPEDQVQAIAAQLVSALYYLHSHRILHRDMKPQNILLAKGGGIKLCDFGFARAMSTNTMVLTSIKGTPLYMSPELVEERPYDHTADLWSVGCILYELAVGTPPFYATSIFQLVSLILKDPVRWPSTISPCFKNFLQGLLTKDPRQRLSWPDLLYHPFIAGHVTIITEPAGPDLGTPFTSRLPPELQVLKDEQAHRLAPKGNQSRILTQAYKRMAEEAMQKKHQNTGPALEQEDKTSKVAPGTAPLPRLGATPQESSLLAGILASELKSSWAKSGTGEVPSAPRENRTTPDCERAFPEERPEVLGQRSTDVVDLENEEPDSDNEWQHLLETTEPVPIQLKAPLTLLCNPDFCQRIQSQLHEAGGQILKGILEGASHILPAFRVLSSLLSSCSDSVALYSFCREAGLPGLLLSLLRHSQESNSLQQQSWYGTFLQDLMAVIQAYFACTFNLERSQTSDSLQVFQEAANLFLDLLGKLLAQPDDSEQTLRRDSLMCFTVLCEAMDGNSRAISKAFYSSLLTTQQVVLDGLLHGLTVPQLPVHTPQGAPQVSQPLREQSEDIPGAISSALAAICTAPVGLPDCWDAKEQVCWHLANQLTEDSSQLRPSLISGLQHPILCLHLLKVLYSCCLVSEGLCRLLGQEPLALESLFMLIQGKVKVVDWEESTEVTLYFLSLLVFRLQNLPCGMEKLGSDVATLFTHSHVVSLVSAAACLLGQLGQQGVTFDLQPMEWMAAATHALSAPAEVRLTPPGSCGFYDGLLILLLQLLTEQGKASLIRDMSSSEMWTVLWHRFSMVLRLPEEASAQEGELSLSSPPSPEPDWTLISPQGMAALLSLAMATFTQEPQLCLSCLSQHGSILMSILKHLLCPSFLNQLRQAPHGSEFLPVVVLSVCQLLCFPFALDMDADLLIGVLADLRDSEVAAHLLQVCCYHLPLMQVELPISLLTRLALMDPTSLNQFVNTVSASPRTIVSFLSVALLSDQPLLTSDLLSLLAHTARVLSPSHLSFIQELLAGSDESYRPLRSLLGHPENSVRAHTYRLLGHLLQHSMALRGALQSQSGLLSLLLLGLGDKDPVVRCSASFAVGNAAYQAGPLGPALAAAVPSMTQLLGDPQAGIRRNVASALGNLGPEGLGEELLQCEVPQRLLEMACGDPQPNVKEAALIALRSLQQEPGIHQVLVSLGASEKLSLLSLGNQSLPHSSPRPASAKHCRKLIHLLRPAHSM
Sequence of Mitogen-activated protein kinase 10 (Homo sapiens) (P53779 whole entry): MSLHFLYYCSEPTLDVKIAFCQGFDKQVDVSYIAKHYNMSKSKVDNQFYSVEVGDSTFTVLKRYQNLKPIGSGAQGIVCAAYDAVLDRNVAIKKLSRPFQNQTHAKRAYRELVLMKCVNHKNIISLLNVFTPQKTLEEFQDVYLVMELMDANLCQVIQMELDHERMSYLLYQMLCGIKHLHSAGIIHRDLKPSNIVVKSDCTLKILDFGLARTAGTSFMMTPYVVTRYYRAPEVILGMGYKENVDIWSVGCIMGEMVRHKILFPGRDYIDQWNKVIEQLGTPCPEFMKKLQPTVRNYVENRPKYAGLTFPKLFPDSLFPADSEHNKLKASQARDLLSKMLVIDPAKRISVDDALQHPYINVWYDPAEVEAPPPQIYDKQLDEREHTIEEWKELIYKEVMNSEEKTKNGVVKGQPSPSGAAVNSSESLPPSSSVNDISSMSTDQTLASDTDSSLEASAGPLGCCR
Sequence of Insulin receptor-related protein (Homo sapiens) (P14616 27-742 limits assumed): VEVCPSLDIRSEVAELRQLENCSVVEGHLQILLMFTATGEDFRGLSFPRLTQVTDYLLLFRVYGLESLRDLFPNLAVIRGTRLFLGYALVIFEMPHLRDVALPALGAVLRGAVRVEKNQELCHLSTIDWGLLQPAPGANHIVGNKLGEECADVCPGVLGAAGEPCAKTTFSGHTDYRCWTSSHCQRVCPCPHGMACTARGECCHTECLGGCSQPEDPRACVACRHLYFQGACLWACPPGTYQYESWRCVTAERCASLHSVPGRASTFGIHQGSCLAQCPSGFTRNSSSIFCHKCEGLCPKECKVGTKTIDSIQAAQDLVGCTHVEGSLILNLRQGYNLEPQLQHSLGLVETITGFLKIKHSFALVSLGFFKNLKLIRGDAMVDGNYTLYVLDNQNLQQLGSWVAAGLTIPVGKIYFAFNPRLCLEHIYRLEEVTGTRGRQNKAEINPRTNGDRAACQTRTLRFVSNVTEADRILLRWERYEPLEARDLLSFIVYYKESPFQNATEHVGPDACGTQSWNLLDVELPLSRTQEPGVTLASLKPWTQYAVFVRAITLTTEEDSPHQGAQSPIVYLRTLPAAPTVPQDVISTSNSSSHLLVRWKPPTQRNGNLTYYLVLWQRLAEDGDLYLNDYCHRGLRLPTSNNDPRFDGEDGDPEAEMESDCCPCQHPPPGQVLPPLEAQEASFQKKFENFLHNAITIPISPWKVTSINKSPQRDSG
Sequence of Insulin receptor-related protein (Homo sapiens) (P14616 747-1297 limits assumed): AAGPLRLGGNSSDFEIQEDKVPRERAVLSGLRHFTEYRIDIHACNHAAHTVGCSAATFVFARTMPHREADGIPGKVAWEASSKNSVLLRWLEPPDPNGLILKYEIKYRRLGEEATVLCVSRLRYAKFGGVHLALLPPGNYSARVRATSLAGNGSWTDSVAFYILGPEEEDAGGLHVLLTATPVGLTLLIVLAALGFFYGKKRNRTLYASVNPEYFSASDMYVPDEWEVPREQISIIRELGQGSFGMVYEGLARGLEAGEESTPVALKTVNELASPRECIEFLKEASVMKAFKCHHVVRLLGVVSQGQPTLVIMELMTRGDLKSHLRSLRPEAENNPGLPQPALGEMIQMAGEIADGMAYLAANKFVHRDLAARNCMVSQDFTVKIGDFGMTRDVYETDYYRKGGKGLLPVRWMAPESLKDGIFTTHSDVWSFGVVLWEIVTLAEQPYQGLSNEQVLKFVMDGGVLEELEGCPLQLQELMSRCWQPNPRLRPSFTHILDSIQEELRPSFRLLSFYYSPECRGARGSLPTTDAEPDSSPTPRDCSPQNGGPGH

For `CN1C(=O)c2sccc2N(C)c2nc(Nc3ccc(S(N)(=O)=O)cc3)ncc21`, the Activity [1] was 100%, the Activity [2] was 94% and the Activity [3] was 91%. It also gave an Activity [4] of 72%, an Activity [5] of 8.3% and an Activity [6] of 84%. The Activity [7] was 100%, the Activity [8] was 65% and the Activity [9] was 100%. It also gave an Activity [10] of 67%, an Activity [11] of 100% and an Activity [12] of 100%. It also gave an Activity [13] of 82%, an Activity [14] of 100% and an Activity [15] of 94%. The Activity [16] was 84%, the Activity [17] was 48% and the Activity [18] was 4.6%. The Activity [19] was 100%, the Activity [20] was 100% and the Activity [21] was 71%. The Activity [22] was 71%, the Activity [23] was 100% and the inhibition (Homo sapiens) was “Active”. The MRT inf [24] was 7.34 h, the inhibition (Mus musculus [25]) was “Active” and the Activity (Mus musculus [26]) was “Active”. The pIC50 [27] was 5.98.
